According to ChEMBL document CHEMBL2311479, “Remarkable stabilization of antiparallel DNA triplexes by strong stacking effects of consecutively modified nucleobases containing thiocarbonyl groups” (Bioorg Med Chem Lett, 2013):
Activity calls are given as the source filed them. No cut-off for these calls is given here.

What was measured:
[1] = Binding affinity to HP duplex DNA 1 (unknown origin) containing c-Myc P2 promoter sequence incubated for 12 hrs at 37 degC in presence of 50 mM pH 7.2 HEPES buffer containing 10 mM MgCl2, 100 mM NaCl and 10% sucrose
[2] = (§1) Binding affinity to fluorescently-labeled mismatched HP duplex DNA 6 (unknown origin) containing HIV2 nef gene assessed as formation of stable triplexes at 100 uM incubated for 12 hrs at 37 degC in presence of 50 mM pH 7.2 HEPES buffer containing 10 mM MgCl2, 100 mM NaCl and 10% sucrose by gel mobility shift assay
In short: (§2)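 Triplex formation by gel shift. Oligonucleotide at 100 µM was mixed with fluorescently labeled hairpin duplex at 40 nM in 50 mM HEPES (pH 7.2), 10 mM MgCl2, 100 mM NaCl and 10% sucrose for 12 h at 37 °C. Complexes were resolved on a 15% nondenaturing polyacrylamide gel.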

[3] = as §1, with “7” for “6”; in short: as §2
[4] = as §1, with “8” for “6”; in short: as §2
[5] = Binding affinity to HP duplex DNA 2 (unknown origin) containing HIV2 nef gene sequence incubated for 12 hrs at 37 degC in presence of 50 mM pH 7.2 HEPES buffer containing 10 mM MgCl2, 100 mM KCl and 10% sucrose
[6] = as §1, with “3” for “6”; in short: as §2
[7] = Binding affinity to HP duplex DNA 2 (unknown origin) containing HIV2 nef gene sequence incubated for 12 hrs at 37 degC in presence of 50 mM pH 7.2 HEPES buffer containing 10 mM MgCl2, 100 mM NaCl and 10% sucrose
In short: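 Oligonucleotide binding to a 5'-FAM-labeled hairpin duplex bearing the HIV2 nef sequence. Incubation was 12 h at 37 °C in 50 mM HEPES (pH 7.2) with 10 mM MgCl2, 100 mM NaCl and 10% sucrose. Kd reported in µM.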

[8] = as §1, with “5” for “6”; in short: as §2
[9] = Binding affinity to fluorescently-labeled HP duplex DNA 2 (unknown origin) containing HIV2 nef gene assessed as formation of stable triplexes at 40 uM by gel mobility shift assay
[10] = as §1, with “4” for “6”; in short: as §2
[11] = as §1, with “fluorescently-labeled” for “fluorescently-labeled mismatched”, “2” for “6”; in short: as §2
[12] = Binding affinity to fluorescently-labeled HP duplex DNA 2 (unknown origin) containing HIV2 nef gene assessed as formation of stable triplexes at 40 uM in presence of 40 uM RNA 1 (5'-CACCACCACCACC-3') by gel mobility shift assay

SMILES: Cc1cn([C@H]2C[C@H](OP(=O)(O)OC[C@H]3O[C@@H](n4cnc5c(=S)[nH]c(N)nc54)C[C@@H]3OP(=O)(O)OC[C@H]3O[C@@H](n4cnc5c(=S)[nH]c(N)nc54)C[C@@H]3OP(=O)(O)OC[C@H]3O[C@@H](n4cnc5c(=S)[nH]c(N)nc54)C[C@@H]3OP(=O)(O)OC[C@H]3O[C@@H](n4cc(C)c(=S)[nH]c4=O)C[C@@H]3OP(=O)(O)OC[C@H]3O[C@@H](n4cnc5c(=S)[nH]c(N)nc54)C[C@@H]3OP(=O)(O)OC[C@H]3O[C@@H](n4cnc5c(=S)[nH]c(N)nc54)C[C@@H]3OP(=O)(O)OC[C@H]3O[C@@H](n4cnc5c(=S)[nH]c(N)nc54)C[C@@H]3OP(=O)(O)OC[C@H]3O[C@@H](n4cc(C)c(=S)[nH]c4=O)C[C@@H]3OP(=O)(O)OC[C@H]3O[C@@H](n4cnc5c(=S)[nH]c(N)nc54)C[C@@H]3OP(=O)(O)OC[C@H]3O[C@@H](n4cnc5c(=O)[nH]c(N)nc54)[C@H](O)[C@@H]3O)[C@@H](CO)O2)c(=O)[nH]c1=S
- Kd [1]: 670 nM

SMILES: Cc1cn([C@H]2C[C@H](OP(=O)(O)OC[C@H]3O[C@@H](n4cnc5c(=S)[nH]c(N)nc54)C[C@@H]3OP(=O)(O)OC[C@H]3O[C@@H](n4cnc5c(=S)[nH]c(N)nc54)C[C@@H]3OP(=O)(O)OC[C@H]3O[C@@H](n4cnc5c(=S)[nH]c(N)nc54)C[C@@H]3OP(=O)(O)OC[C@H]3O[C@@H](n4cc(C)c(=O)[nH]c4=O)C[C@@H]3OP(=O)(O)OC[C@H]3O[C@@H](n4cnc5c(=S)[nH]c(N)nc54)C[C@@H]3OP(=O)(O)OC[C@H]3O[C@@H](n4cnc5c(=S)[nH]c(N)nc54)C[C@@H]3OP(=O)(O)OC[C@H]3O[C@@H](n4cnc5c(=S)[nH]c(N)nc54)C[C@@H]3OP(=O)(O)OC[C@H]3O[C@@H](n4cc(C)c(=O)[nH]c4=O)C[C@@H]3OP(=O)(O)OC[C@H]3O[C@@H](n4cnc5c(=S)[nH]c(N)nc54)C[C@@H]3OP(=O)(O)OC[C@H]3O[C@@H](n4cnc5c(=O)[nH]c(N)nc54)[C@H](O)[C@@H]3O)[C@@H](CO)O2)c(=O)[nH]c1=O
- Kd [1]: 7300 nM

SMILES: Cc1cn([C@H]2C[C@H](OP(=O)(O)OC[C@H]3O[C@@H](n4cnc5c(=O)[nH]c(N)nc54)[C@H](O)[C@@H]3O)[C@@H](COP(=O)(O)O[C@H]3C[C@H](n4cnc5c(=S)[nH]c(N)nc54)O[C@@H]3COP(=O)(O)O[C@H]3C[C@H](n4cnc5c(=S)[nH]c(N)nc54)O[C@@H]3COP(=O)(O)O[C@H]3C[C@H](n4cc(C)c(=S)[nH]c4=O)O[C@@H]3COP(=O)(O)O[C@H]3C[C@H](n4cnc5c(=S)[nH]c(N)nc54)O[C@@H]3COP(=O)(O)O[C@H]3C[C@H](n4cnc5c(=S)[nH]c(N)nc54)O[C@@H]3COP(=O)(O)O[C@H]3C[C@H](n4cc(C)c(=S)[nH]c4=O)O[C@@H]3COP(=O)(O)O[C@H]3C[C@H](n4cnc5c(=S)[nH]c(N)nc54)O[C@@H]3COP(=O)(O)O[C@H]3C[C@H](n4cnc5c(=S)[nH]c(N)nc54)O[C@@H]3COP(=O)(O)O[C@H]3C[C@H](n4cc(C)c(=S)[nH]c4=O)O[C@@H]3COP(=O)(O)O[C@H]3C[C@H](n4cnc5c(=S)[nH]c(N)nc54)O[C@@H]3COP(=O)(O)O[C@H]3C[C@H](n4cnc5c(=S)[nH]c(N)nc54)O[C@@H]3CO)O2)c(=O)[nH]c1=O
- Activity [2]: inactive
- Activity [3]: inactive
- Kd [4]: > 100000 nM
- Kd [5]: 200 nM
- Activity [6]: inactive
- Kd [7]: 400 nM
- Activity [8]: inactive
- Activity [9]: Active
- Activity [10]: inactive
- Activity [11]: Active
- Activity [12]: Active
